The list is not random: actives were taken first. Their share in the collection is about 1.5%.
Tb hexokinase: blocks Trypanosoma brucei hexokinase 1 activity; hit rate 0.11% among 220,000; inhibition, % at 10 µM; recombinant TbHK1, G6PDH-coupled NADH A340; AID 1430;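 active means inhibition of 50% or more in the single-dose primary screen; inactive means inhibition below 50%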
b-catenin transl: alters nuclear translocation of beta-catenin in HeLa cells. immunofluorescence imaging. nuclear translocation activity, % at 5 µM. hit rate 0.3% among 190,000. AID 1665;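 active means nuclear translocation activity above 50% at 5 µM, with a well cell count of 50 or more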;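 further: per-cell ratio of nuclear to cytoplasmic median beta-catenin stain intensity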
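assay system = human HeLa cells, endogenous beta-catenin | times = compound treatment 24 h, 37°C, 5% CO2 | detection = Anti-beta-catenin immunofluorescence on PFA-fixed, Triton-permeabilized cells, DAPI nuclei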
Rad51 HR inh: blocks human Rad51 in homologous recombination. Q06609. hit rate 0.085% among 200,000. inhibition, % at 10 µM. AID 1385. hRad51 DNA strand exchange, fluorescence dequenching;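 active means inhibition above 40% at the single screening dose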
Target sequence (Q06609 whole entry, looked up): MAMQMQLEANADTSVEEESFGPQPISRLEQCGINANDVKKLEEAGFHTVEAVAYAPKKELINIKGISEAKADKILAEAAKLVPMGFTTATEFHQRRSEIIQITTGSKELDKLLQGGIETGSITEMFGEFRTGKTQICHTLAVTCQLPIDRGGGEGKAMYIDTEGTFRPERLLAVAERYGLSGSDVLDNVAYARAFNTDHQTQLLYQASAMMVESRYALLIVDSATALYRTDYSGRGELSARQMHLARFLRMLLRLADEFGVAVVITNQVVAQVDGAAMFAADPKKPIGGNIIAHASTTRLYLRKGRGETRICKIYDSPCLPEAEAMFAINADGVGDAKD
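Material: hRad51 filaments on single-stranded DNA; Reagent: Donor/quencher-labelled 47-bp dsDNA substrate; Compound: 10 µM final, single point; Schedule: 37 °C 15-min filament assembly, 30-min compound preincubation, 15-min exchange; Technique: FRET fluorescence, excitation 485 nm, emission 520 nm; Benchmarks: control wells and blank wells on each plate.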
Dynein transport: dynein cargo transport inhibition; 3617.4 mouse cells, GR-EGFP nuclear translocation imaging; test concentration mostly 20 µM; stimulated with dexamethasone, 1 µM; stronger effect = lower value; z-score, hits read low; hit rate 0.47% among 220,000;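 active means plate z-score of nuclear minus cytoplasmic receptor signal below a set negative limit, without overly bright fluorescence or cell loss, cut at about -3.5 in these data, passing the limit was not always enough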;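 further: z-score of nuclear minus cytoplasmic ring GR-EGFP intensity difference per well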
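Also added: dexamethasone, 1.0 µM final. Medium: tet-free, stripped-serum medium. Detection: fixed, Hoechst-stained cells imaged at 10x for EGFP. Read-out: nuclear-to-cytoplasmic GR-EGFP distribution per well. Times: induction 48 h, compound 1 h, agonist 30 min.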
MT stabilize HCS: microtubule stabilizers in HeLa cells. HeLa tubulin immunostaining HCS, 24 h; share of cells brighter than vehicle mean+2SD. % tubulin-high responders, % at 10 µM. hit rate 0.83% among 200,000. AID 2205;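 active means plate Z-score above 3 for both tubulin-high and condensed-nucleus cell shares, with cell loss under 80%, at 10 µM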;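 further: anti alpha tubulin signal scored within the nucleus-defined area of each cell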
Numbers stand for hits; 0 = inactive; - = no result given.

SMILES	Tb hexokinase	b-catenin transl	Rad51 HR inh	Dynein transport	MT stabilize HCS
COc1ccc(CC(=O)n2[nH]c(=O)c3ccccc3c2=O)cc1OC	0	0	0	0	-
CN(C)S(=O)(=O)c1cccc(NC(=O)c2cc(-c3cccs3)nn2-c2cccc(Cl)c2)c1	0	0	0	0	13.4
COc1ccc(C(=O)N2CCN(c3cccc(Cl)c3)CC2)c(OC)c1	0	-	0	0	44
COc1ccc(S(=O)(=O)/N=C2/NC(=O)/C(=C/c3ccco3)S2)cc1	0	0	0	0	0
CN1c2ccccc2C(O)=C(C(=S)Nc2ccccc2)S1(=O)=O	0	0	0	-	0
O=C(Nc1ccc(Cl)cn1)c1ccccc1[N+](=O)[O-]	0	0	0	0	23.3
COc1ccc2cc(/C=N/NC(=O)CSCc3ccc([N+](=O)[O-])cc3)c(Cl)nc2c1	0	0	0	0	0
CN(CCC#N)C(=S)Nc1ccc(S(=O)(=O)N2CCOCC2)cc1	0	0	0	0	0
Cc1sc2ncnc(SCC(=O)N3c4ccccc4Sc4ccc(Cl)cc43)c2c1C	0	0	0	0	0
COc1ccc(-n2nnnc2-c2cccc(OC)c2)cc1	0	0	0	0	18
CCCCC(Nc1ncnc2ccccc12)C(=O)O (stereo unspecified)	0	0	73	0	0
O=C(/C=C/Sc1ccccc1)c1ccc(Cl)cc1	0	0	0	0	0
COc1ccc(CNc2oc(-c3cccc4ccccc34)nc2C#N)cc1	0	0	0	0	0
Cc1[nH]nc(SCC(=O)NCc2ccc(F)cc2)c1[N+](=O)[O-]	0	0	-	0	0
COC(=O)Nc1ccc(S(=O)(=O)N2c3ccccc3CCC2C)cc1 (stereo unspecified)	0	0	0	0	19
NC(=O)C1(N2CCCCC2)CCN(C2CC(=O)NC2=O)CC1 (stereo unspecified)	0	-	0	0	0
Cc1ccc(NC2=NC3(CCCC3)N=C(N)N2)c(C)c1	0	0	0	0	25
O=C(CNC(=O)c1ccc2c(c1)OCO2)N/N=C(Br)/C=C/c1ccccc1	0	0	0	0	19
COc1ccc(NC(=O)c2cccc(Oc3ccc([N+](=O)[O-])cc3Cl)c2)cc1	0	93	-	0	0
O=C(O)/C=C/c1cn(Cc2ccccc2)nc1-c1cccnc1	0	0	45	0	-
O=C(Nc1ccc(S(=O)(=O)NC2=NCCCCC2)cc1)C1COc2ccccc2O1 (stereo unspecified)	0	0	41	0	-
COc1ccc(/C=N/NC(=O)COc2ccccc2-c2ccccc2)cc1	0	142	0	0	0
Cc1cc(/C=C(\C#N)C(=O)Nc2ccccc2)c(C)n1-c1ccc(C(=O)O)cc1	0	0	0	0	-
CC(=O)NC[C@H]1CN(c2ccc(N3CCOCC3)c(F)c2)C(=O)O1	-	0	0	-	-
CCOC(=O)C(C)Oc1cccc2c(=O)n(CC(=O)NCc3ccc(F)cc3)ccc12 (stereo unspecified)	0	106	-	0	-
SMILES	Tb hexokinase	b-catenin transl	Rad51 HR inh	Dynein transport	MT stabilize HCS
Cc1c(C(=O)N/N=C/c2ccccc2)[nH]c2ccc(Cl)cc12	0	56	0	0	0
COc1ccccc1NC(=O)N(Cc1ccco1)Cc1cc2cccc(C)c2[nH]c1=O	0	0	0	0	0
CN(C)c1ccc(/C=N/NC(=O)COc2ccccc2)cc1	0	0	0	0	0
O=C(COc1ccccc1)NCC(=O)N/N=C/c1ccccc1	0	0	0	0	0
CC(=O)c1sc2nsc(SCCN3CCCCC3)c2c1N	0	0	0	0	-
CCc1nnc(NC(=O)CSc2nnc(CNC(=O)c3ccc(OC)c(OC)c3)o2)s1	0	0	0	0	0
Nc1nnc(-c2ccccc2)c(-c2ccccc2)n1	0	0	0	0	0
COc1ccc(CC(=O)n2nc(-c3ccc(Cl)cc3)nc2NCc2ccco2)cc1	0	0	0	0	28
CC1=C(C(=O)OCc2ccc3c(c2)OCO3)C(c2ccc(Cl)cc2)NC(=O)N1 (stereo unspecified)	0	0	0	0	16
Cc1ccc(NC2=NC3(CCCCC3)N=C(N)N2)c(C)c1	0	-	0	0	0
O=C(/C=C/c1ccccc1)Nc1ccc(Cl)cn1	0	0	0	0	24.7
CC(=O)NS(=O)(=O)c1ccc(NC(=O)C(Sc2ccccc2)c2ccccc2)cc1 (stereo unspecified)	0	0	0	0	0
CCOC(=O)CNC(=O)CNC(=O)c1ccc(OC)cc1	0	0	0	0	0
COc1ccc(N=N/C(=C\O)C(=O)c2cccs2)cc1	0	0	0	0	0
CCOC(=O)C1=C(N)Oc2cc(O)ccc2C1c1cccc([N+](=O)[O-])c1 (stereo unspecified)	0	0	0	0	15
O=C(N/N=C\c1cc(Br)cs1)C1COc2ccccc2O1 (stereo unspecified)	0	0	0	0	43
Cc1ccc(C(=O)N2C(CC(=O)Nc3ccc(Cl)cc3)C(=O)NC3CCCCC32)cc1 (stereo unspecified)	0	0	0	0	20
CCOc1cc(C#N)c(NC(=O)c2ccco2)cc1OCC	0	0	0	0	40
CCOc1cccc(OCCOCCN(C)C)c1	0	0	0	0	0
CCCCOC1(c2ccccc2)OC(=O)c2ccccc21 (stereo unspecified)	0	0	-	0	0
O=C(Nc1ccccc1Br)C1CC(=O)N(c2ccc3c4c(cccc24)CC3)C1 (stereo unspecified)	0	0	0	0	38
Cn1c(=O)[nH]c(=O)c2c1nc(CN1CCN(c3cccc(Cl)c3)CC1)n2Cc1ccccc1Cl	0	0	0	0	14
COc1ccc(C(=O)N(Cc2ccco2)Cc2cc3cc(C)ccc3[nH]c2=O)cc1OC	0	-	0	0	0
CC1=CC2=NC(=O)/C(=C\c3ccc(-c4cccc(Cl)c4)o3)C(=N)N2O1	0	119	0	0	20
CCc1ccc(-c2nn(Cc3ccccc3)cc2/C=C/C(=O)O)cc1	0	0	0	0	0
SMILES	Tb hexokinase	b-catenin transl	Rad51 HR inh	Dynein transport	MT stabilize HCS
Cc1ccc(CCC(=O)Nc2ncc(Cc3cccc(Cl)c3Cl)s2)o1	0	100	0	0	0
COc1ccc(CCN(C(=O)C(F)(F)F)C(C(=O)NC2CCCC2)c2cccs2)cc1 (stereo unspecified)	0	-	0	0	0
COc1ccc(NC(=O)Cn2nnc(-c3ccccc3NC(=O)c3cccs3)n2)cc1	0	0	0	0	19
CCOC(=O)N1CCC(Nc2c(-c3ccc(C)c(C)c3)c(=O)c2=O)CC1	0	0	0	0	0
CC[C@@H]1C=C(C)C[C@H](C)C[C@H](OC)[C@H]2O[C@@](O)(C(=O)C(=O)N3CCCC[C@H]3C(=O)O[C@H](/C(C)=C/[C@@H]3CC[C@@H](O)[C@H](OC)C3)[C@H](C)[C@@H](O)CC1=O)[C@H](C)C[C@@H]2OC	0	0	0	0	0
CCOc1c(Br)cc(CNc2ccc3c(c2)OCCO3)cc1OC	0	132	0	0	0

From PubChem BioAssay
